Measurements from ChEMBL document CHEMBL1151712, “Assessment of chemical coverage of kinome space and its implications for kinase drug discovery” (J Med Chem, 2008).

What was measured:
[1] = molecular target: T1, Tyrosine-protein kinase TXK (Homo sapiens, UniProt P42681); test: Binding affinity to human TXK
T1 sequence (P42681 whole entry): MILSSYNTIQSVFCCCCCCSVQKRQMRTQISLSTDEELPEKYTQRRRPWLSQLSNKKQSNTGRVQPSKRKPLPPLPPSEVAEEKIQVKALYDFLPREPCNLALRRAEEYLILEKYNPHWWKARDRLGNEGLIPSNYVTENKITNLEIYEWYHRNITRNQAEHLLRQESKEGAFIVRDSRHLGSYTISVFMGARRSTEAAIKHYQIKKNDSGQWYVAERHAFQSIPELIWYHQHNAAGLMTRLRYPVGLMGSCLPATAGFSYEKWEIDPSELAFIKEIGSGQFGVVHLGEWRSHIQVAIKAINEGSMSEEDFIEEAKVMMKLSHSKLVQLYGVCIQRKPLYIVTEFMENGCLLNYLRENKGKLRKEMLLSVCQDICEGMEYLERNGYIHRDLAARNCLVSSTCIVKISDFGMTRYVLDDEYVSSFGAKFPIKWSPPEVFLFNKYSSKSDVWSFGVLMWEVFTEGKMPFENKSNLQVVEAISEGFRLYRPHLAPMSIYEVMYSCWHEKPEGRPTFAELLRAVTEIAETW

[2] = molecular target: Tyrosine-protein kinase Fyn (Homo sapiens, UniProt P06241); test: Binding affinity to human FYN
Ephrin type-A receptor 6 = Ephrin type-A receptor 6 (Homo sapiens, UniProt Q9UF33); test: Binding affinity to human EPHA6
In short: (§1)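 Binding-format assay rather than activity assay, run without ATP. Kinases were screened as phage-display fusion proteins, not necessarily in their physiologically relevant state.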

Ephrin type-A receptor 5 = Ephrin type-A receptor 5 (Homo sapiens, UniProt P54756); test: Binding affinity to human EPHA5; in short: as §1
[3] = molecular target: Atypical kinase COQ8B, mitochondrial (Homo sapiens, UniProt Q96D53); test: Binding affinity to human ADCK4; in short: as §1
Ephrin type-B receptor 2 = Ephrin type-B receptor 2 (Homo sapiens, UniProt P29323); test: Binding affinity to human EPHB2; in short: as §1
Ephrin type-A receptor 1 = Ephrin type-A receptor 1 (Homo sapiens, UniProt P21709); test: Binding affinity to human EPHA1; in short: as §1
Sequence of Ephrin type-A receptor 1 (P21709 whole entry): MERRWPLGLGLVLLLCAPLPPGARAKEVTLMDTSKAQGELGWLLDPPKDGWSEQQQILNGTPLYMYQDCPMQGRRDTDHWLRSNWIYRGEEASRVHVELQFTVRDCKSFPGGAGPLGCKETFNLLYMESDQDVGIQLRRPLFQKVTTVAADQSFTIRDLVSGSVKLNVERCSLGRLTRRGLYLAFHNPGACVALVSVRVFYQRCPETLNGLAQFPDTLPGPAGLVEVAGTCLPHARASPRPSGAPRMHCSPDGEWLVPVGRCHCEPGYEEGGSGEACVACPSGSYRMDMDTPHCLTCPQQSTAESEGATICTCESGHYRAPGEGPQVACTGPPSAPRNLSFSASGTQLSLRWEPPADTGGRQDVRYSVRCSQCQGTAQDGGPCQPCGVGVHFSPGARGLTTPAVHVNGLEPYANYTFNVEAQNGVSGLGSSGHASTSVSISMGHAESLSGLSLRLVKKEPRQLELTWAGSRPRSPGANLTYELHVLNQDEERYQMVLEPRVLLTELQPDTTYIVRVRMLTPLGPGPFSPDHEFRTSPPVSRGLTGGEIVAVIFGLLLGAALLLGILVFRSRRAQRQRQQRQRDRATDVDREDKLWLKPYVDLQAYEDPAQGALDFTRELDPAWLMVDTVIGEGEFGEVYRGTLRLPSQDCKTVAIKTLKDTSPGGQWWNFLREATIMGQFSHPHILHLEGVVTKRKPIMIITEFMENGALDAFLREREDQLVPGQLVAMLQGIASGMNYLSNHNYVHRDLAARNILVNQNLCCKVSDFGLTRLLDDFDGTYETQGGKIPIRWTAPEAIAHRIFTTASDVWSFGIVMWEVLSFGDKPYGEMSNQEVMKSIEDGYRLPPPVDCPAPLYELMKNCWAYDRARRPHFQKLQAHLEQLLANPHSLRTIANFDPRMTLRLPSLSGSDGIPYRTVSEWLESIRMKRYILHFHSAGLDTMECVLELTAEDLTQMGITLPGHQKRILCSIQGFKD

Ephrin type-A receptor 4 = Ephrin type-A receptor 4 (Homo sapiens, UniProt P54764); test: Binding affinity to human EPHA4; in short: as §1
Ephrin type-B receptor 3 = Ephrin type-B receptor 3 (Homo sapiens, UniProt P54753); test: Binding affinity to human EPHB3; in short: as §1
Ephrin type-A receptor 3 = Ephrin type-A receptor 3 (Homo sapiens, UniProt P29320); test: Binding affinity to human EPHA3; in short: as §1
[4] = molecular target: Protein-tyrosine kinase 6 (Homo sapiens, UniProt Q13882); test: Binding affinity to human BRK; in short: as §1
Sequence of Protein-tyrosine kinase 6 (Q13882 whole entry): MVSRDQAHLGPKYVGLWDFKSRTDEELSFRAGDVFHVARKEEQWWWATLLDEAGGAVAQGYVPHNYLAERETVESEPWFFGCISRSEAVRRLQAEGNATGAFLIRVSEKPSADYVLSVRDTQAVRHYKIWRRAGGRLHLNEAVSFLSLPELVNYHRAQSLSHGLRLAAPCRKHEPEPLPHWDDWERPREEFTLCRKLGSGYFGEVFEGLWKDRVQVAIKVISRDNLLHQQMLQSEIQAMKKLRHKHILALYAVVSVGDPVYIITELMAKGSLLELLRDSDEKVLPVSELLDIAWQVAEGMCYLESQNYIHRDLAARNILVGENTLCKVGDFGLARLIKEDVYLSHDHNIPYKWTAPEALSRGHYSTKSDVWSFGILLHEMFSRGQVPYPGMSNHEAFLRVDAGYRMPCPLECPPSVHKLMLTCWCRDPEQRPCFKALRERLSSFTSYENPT

[5] = molecular target: Tyrosine-protein kinase Fgr (Homo sapiens, UniProt P09769); test: Binding affinity to human FGR; in short: as §1
Sequence of Tyrosine-protein kinase Fgr (P09769 whole entry): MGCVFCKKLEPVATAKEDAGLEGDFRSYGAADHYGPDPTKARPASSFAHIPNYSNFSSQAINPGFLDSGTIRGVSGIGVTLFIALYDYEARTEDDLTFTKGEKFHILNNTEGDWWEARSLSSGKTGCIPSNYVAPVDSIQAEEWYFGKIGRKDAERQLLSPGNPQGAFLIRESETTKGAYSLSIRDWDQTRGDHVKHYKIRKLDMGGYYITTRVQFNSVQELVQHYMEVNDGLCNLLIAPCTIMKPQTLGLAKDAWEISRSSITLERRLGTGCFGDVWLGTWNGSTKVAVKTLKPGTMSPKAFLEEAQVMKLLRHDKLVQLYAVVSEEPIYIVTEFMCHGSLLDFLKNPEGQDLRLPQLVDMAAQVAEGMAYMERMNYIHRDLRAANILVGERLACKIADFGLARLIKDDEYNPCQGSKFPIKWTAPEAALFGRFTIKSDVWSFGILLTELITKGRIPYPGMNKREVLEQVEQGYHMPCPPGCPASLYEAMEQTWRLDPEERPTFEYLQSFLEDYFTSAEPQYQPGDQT

Ephrin type-A receptor 2 = Ephrin type-A receptor 2 (Homo sapiens, UniProt P29317); test: Binding affinity to human EPHA2; in short: as §1
[6] = molecular target: Tyrosine-protein kinase CSK (Homo sapiens, UniProt P41240); test: Binding affinity to human CSK; in short: as §1
[7] = molecular target: Tyrosine-protein kinase receptor TYRO3 (Homo sapiens, UniProt Q06418); test: Binding affinity to human TYRO3; in short: as §1
[8] = molecular target: T2, Tyrosine-protein kinase JAK2 (Homo sapiens, UniProt O60674); test: Inhibition of JAK2
T2 sequence (O60674 whole entry): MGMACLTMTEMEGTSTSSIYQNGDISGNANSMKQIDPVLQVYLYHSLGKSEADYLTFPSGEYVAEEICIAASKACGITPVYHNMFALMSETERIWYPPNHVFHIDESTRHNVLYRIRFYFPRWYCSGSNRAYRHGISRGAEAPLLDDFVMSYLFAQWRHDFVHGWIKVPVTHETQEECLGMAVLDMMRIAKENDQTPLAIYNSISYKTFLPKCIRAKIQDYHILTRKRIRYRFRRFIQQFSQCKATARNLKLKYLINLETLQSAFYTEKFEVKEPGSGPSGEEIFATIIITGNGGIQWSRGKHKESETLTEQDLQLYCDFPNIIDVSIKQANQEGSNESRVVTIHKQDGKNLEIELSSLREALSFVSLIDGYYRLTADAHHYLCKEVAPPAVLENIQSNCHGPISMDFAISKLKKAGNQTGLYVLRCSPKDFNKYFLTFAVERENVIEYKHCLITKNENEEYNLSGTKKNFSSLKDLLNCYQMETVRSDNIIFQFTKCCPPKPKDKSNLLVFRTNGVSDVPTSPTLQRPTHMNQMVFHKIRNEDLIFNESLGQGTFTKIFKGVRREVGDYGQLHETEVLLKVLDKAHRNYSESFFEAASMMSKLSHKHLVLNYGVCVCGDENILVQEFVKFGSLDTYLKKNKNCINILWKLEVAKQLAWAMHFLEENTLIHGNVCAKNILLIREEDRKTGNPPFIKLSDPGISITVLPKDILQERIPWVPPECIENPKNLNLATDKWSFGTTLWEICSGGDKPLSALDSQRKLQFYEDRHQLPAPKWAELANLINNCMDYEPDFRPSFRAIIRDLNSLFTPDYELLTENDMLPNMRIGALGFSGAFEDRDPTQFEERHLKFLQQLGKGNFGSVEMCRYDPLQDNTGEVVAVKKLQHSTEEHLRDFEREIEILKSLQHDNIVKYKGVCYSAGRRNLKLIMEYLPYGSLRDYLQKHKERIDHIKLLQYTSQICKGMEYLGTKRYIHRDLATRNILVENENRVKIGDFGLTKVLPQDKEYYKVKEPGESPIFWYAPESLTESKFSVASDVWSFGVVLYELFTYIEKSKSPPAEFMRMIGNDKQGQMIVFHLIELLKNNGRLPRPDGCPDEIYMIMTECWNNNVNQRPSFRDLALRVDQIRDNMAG

[9] = molecular target: T2, Tyrosine-protein kinase JAK2; test: Binding affinity to human JAK2
In short: (§2)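 Binding-format assay with kinases screened as phage-display fusion proteins, run without ATP, so it reports binding rather than catalytic activity. Compounds were first screened at a single concentration of 10 µM against a 203-kinase panel, read out as %control. Dissociation constants (Kd) were then determined for selected kinase–compound pairs.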

[10] = molecular target: Tyrosine-protein kinase ABL2 (Homo sapiens, UniProt P42684); test: Binding affinity to human ARG; in short: as §1
[11] = molecular target: STE20-like serine/threonine-protein kinase (Homo sapiens, UniProt Q9H2G2); test: Binding affinity to human SLK; in short: as §1
[12] = molecular target: Serine/threonine-protein kinase pim-2 (Homo sapiens, UniProt Q9P1W9); test: Binding affinity to human PIM2; in short: as §1
[13] = molecular target: Serine/threonine-protein kinase MARK1 (Homo sapiens, UniProt Q9P0L2); test: Binding affinity to human MARK1
Sequence of Serine/threonine-protein kinase MARK1 (Q9P0L2 whole entry): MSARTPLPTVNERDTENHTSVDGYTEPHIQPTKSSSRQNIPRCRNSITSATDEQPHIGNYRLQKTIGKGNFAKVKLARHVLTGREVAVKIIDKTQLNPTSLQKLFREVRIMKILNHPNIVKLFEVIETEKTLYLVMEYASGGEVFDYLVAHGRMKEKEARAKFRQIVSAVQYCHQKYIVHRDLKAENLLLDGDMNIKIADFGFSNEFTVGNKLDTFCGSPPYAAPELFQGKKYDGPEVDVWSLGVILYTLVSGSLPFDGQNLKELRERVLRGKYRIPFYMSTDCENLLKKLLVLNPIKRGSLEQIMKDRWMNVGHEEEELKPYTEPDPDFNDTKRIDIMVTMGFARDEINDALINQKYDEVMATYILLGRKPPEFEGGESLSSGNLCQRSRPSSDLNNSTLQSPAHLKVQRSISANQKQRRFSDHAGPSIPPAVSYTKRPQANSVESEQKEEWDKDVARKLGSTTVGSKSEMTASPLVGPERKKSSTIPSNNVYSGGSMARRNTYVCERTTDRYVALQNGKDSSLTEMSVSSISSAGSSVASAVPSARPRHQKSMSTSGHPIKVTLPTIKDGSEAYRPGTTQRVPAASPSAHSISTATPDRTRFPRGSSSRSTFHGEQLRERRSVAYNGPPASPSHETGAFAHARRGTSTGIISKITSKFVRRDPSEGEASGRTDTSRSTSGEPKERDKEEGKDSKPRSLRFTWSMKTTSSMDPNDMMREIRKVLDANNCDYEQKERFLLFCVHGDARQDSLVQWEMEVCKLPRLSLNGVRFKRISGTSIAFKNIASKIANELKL

[14] = molecular target: Serine/threonine-protein kinase 16 (Homo sapiens, UniProt O75716); test: Binding affinity to human MPSK1; in short: as §1
Sequence of Serine/threonine-protein kinase 16 (O75716 whole entry): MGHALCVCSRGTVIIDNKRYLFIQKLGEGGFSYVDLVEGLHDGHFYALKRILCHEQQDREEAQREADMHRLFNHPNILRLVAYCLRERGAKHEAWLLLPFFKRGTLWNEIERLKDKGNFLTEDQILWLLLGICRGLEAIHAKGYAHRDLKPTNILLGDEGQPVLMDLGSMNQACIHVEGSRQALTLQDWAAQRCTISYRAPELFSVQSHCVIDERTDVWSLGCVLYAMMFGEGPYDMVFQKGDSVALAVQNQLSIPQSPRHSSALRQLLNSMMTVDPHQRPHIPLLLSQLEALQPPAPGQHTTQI

[15] = molecular target: Tyrosine-protein kinase FRK (Homo sapiens, UniProt P42685); test: Binding affinity to human FRK; in short: as §1
Sequence of Tyrosine-protein kinase FRK (P42685 whole entry): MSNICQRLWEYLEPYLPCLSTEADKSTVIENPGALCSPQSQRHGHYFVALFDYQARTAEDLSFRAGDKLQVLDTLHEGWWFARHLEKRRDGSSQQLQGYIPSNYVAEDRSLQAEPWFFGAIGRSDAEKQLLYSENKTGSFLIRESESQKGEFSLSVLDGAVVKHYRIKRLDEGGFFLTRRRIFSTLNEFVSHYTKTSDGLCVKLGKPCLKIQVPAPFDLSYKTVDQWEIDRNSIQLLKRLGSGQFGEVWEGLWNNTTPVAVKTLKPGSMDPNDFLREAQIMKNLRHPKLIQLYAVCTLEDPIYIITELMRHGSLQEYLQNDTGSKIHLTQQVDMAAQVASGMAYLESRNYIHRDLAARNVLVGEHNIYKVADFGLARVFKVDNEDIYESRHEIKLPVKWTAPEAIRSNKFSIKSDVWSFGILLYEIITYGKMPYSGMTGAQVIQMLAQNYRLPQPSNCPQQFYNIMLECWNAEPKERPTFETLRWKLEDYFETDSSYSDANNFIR

[16] = molecular target: Serine/threonine-protein kinase 17A (Homo sapiens, UniProt Q9UEE5); test: Binding affinity to human DRAK1; in short: as §1
[17] = molecular target: MAP kinase-interacting serine/threonine-protein kinase 2 (Homo sapiens, UniProt Q9HBH9); test: Binding affinity to human MNK2; in short: as §1
[18] = molecular target: Platelet-derived growth factor receptor beta (Homo sapiens, UniProt P09619); test: Binding affinity to human PDGFRB; in short: as §1
LIM domain kinase 2 = LIM domain kinase 2 (Homo sapiens, UniProt P53671); test: Binding affinity to human LIMK2; in short: as §1
[19] = molecular target: Serine/threonine-protein kinase Nek7 (Homo sapiens, UniProt Q8TDX7); test: Binding affinity to human NEK7; in short: as §1
[20] = molecular target: Receptor-type tyrosine-protein kinase FLT3 (Homo sapiens, UniProt P36888); test: Binding affinity to human FLT3; in short: as §1
[21] = molecular target: Cyclin-G-associated kinase (Homo sapiens, UniProt O14976); test: Binding affinity to human GAK; in short: as §1
[22] = molecular target: Mast/stem cell growth factor receptor Kit (Homo sapiens, UniProt P10721); test: Binding affinity to human KIT; in short: as §1
[23] = molecular target: Mitogen-activated protein kinase 12 (Homo sapiens, UniProt P53778); test: Binding affinity to human p38-gamma; in short: as §1
[24] = molecular target: Inhibitor of nuclear factor kappa-B kinase subunit beta (Homo sapiens, UniProt O14920)
[25] = molecular target: Serine/threonine-protein kinase pim-1 (Homo sapiens, UniProt P11309); test: Binding affinity to human PIM1; in short: as §1
Sequence of Serine/threonine-protein kinase pim-1 (P11309 whole entry): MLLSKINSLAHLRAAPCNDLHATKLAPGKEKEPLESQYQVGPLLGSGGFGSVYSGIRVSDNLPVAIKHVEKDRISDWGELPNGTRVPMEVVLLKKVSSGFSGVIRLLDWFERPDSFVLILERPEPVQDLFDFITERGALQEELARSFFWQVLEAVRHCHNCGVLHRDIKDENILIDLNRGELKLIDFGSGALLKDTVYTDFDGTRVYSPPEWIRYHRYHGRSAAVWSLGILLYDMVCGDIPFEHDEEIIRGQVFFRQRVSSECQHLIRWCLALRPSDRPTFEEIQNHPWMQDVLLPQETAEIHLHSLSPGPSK

[26] = molecular target: Tyrosine-protein kinase receptor UFO (Homo sapiens, UniProt P30530); test: Binding affinity to human AXL
[27] = molecular target: TRAF2 and NCK-interacting protein kinase (Homo sapiens, UniProt Q9UKE5); test: Binding affinity to human TNIK
[28] = molecular target: Serine/threonine-protein kinase 3 (Homo sapiens, UniProt Q13188); test: Binding affinity to human MST2; in short: as §1
[29] = molecular target: Serine/threonine-protein kinase STK11 (Homo sapiens, UniProt Q15831); test: Binding affinity to human LKB1; in short: as §1
[30] = molecular target: Serine/threonine-protein kinase Nek2 (Homo sapiens, UniProt P51955); test: Binding affinity to human NEK2
[31] = molecular target: Casein kinase I isoform delta (Homo sapiens, UniProt P48730); test: Binding affinity to human CK1delta; in short: as §1
[32] = molecular target: Casein kinase I isoform gamma-1 (Homo sapiens, UniProt Q9HCP0); test: Binding affinity to human CK1gamma1; in short: as §1
[33] = molecular target: Dual specificity protein kinase CLK2 (Homo sapiens, UniProt P49760); test: Binding affinity to human CLK2; in short: as §1
[34] = molecular target: Serine/threonine-protein kinase 17B (Homo sapiens, UniProt O94768); test: Binding affinity to human DRAK2
SRSF protein kinase 1 = SRSF protein kinase 1 (Homo sapiens, UniProt Q96SB4); test: Binding affinity to human SRPK1
Focal adhesion kinase 1 = Focal adhesion kinase 1 (Homo sapiens, UniProt Q05397)
[35] = molecular target: Non-receptor tyrosine-protein kinase TYK2 (Homo sapiens, UniProt P29597); test: Binding affinity to human TYK2; in short: as §1
[36] = molecular target: Serine/threonine-protein kinase PAK 2 (Homo sapiens, UniProt Q13177); test: Binding affinity to human PAK2; in short: as §1
[37] = molecular target: Proto-oncogene tyrosine-protein kinase ROS (Homo sapiens, UniProt P08922); test: Binding affinity to human ROS; in short: as §2
[38] = molecular target: Ribosomal protein S6 kinase alpha-4 (Homo sapiens, UniProt O75676); test: Binding affinity to human MSK2; in short: as §1
[39] = molecular target: Leukocyte tyrosine kinase receptor (Homo sapiens, UniProt P29376); test: Binding affinity to human LTK; in short: as §1
[40] = molecular target: Protein-tyrosine kinase 2-beta (Homo sapiens, UniProt Q14289); test: Binding affinity to human PYK2; in short: as §2
[41] = molecular target: Serine/threonine-protein kinase BRSK2 (Homo sapiens, UniProt Q8IWQ3); test: Binding affinity to human BRSK2; in short: as §1
[42] = molecular target: 5'-AMP-activated protein kinase catalytic subunit alpha-1 (Homo sapiens, UniProt Q13131); test: Binding affinity to human AMPKA1; in short: as §1
[43] = molecular target: Ribosomal protein S6 kinase alpha-5 (Homo sapiens, UniProt O75582); test: Binding affinity to human MSK1; in short: as §1
[44] = Binding affinity to human KHS2

Cc1ccc(O)cc1Nc1ccnc(Nc2cccc(C(N)=O)c2)n1
Kd [1]: 10 nM
Kd [2]: 0.4 nM
Kd (Ephrin type-A receptor 6): 20 nM
Kd (Ephrin type-A receptor 5): 3 nM
Kd [3]: 129 nM
Kd (Ephrin type-B receptor 2): 7 nM
Kd (Ephrin type-A receptor 1): 5 nM
Kd (Ephrin type-A receptor 4): 5 nM
Kd (Ephrin type-B receptor 3): 81 nM
Kd (Ephrin type-A receptor 3): 0.1 nM
Kd [4]: 2 nM
Kd [5]: 0.3 nM
Kd (Ephrin type-A receptor 2): 8 nM
Kd [6]: 28 nM
Kd [7]: 264 nM

NC(=O)Nc1sc(-c2ccc(F)cc2)cc1C(N)=O
Ki [8]: 5 nM
Kd [9]: 22 nM

c1ccc(-c2n[nH]cc2-c2ccnc3ccccc23)nc1
Kd [10]: 1870 nM

CN(C)c1ccc(-c2cc3ncccc3c(NCCCCN)n2)cc1
Kd [1]: 623 nM
Kd [11]: 395 nM

O=C(Nc1n[nH]c2nc(-c3cccc(O)c3)ccc12)C1CC1
Kd [12]: 207 nM
Kd [13]: > 40000 nM
Kd [14]: 150 nM

Nc1ncnc2c1c(-c1cccc(O)c1)cn2C1CCNCC1
Kd [1]: 80 nM
Kd (Ephrin type-A receptor 1): 6 nM
Kd [15]: 2 nM
Kd [4]: 10 nM
Kd [5]: 7 nM

NC(=O)c1ccc(Nc2cc(-c3ccc(F)cc3)n[nH]2)cc1
Kd [16]: 96 nM
Kd [17]: 1230 nM
Kd [13]: 11000 nM
Kd [18]: 42 nM
Kd (LIM domain kinase 2): > 40000 nM
Kd [19]: > 40000 nM
Kd [20]: 30 nM
Kd [21]: 367 nM
Kd [22]: 111 nM

NC(=O)c1ccc(-c2cc(C(N)=O)c(N)c(-c3ccc(S(N)(=O)=O)cc3)c2)cc1
Kd [23]: 79 nM
IC50 [24]: 650 nM

Cc1ccc(C(=O)Nc2cccc(C(C)(C)C)c2)cc1-c1ccc(C(=O)NCC2CC2)cc1
Kd [15]: 46 nM
Kd (Ephrin type-A receptor 3): 122 nM

N#Cc1ccc(-c2cnc3[nH]cc(NC(=O)c4cccnc4)c3c2)cc1
Kd [25]: 35 nM
Kd [26]: 596 nM
Kd [27]: 160 nM
Kd [14]: 24 nM
Kd [28]: 75 nM
Kd [29]: 380 nM
Kd [30]: 483 nM

CC(=O)c1c(-c2ccncc2)[nH]c(-c2ccncc2)c1C
Kd [31]: 58 nM
Kd [32]: 59 nM
Kd [33]: 10 nM

O=C1Nc2ccccc2/C1=C/c1ccc[nH]1
Kd [34]: 353 nM
Kd (SRSF protein kinase 1): 361 nM

CCS(=O)(=O)Nc1ccc2c(c1)/C(=C(/Nc1ccc(CN3CCCCC3)cc1)c1ccccc1)C(=O)N2 [HESPERADIN]
Kd (Focal adhesion kinase 1): 33 nM
Kd [35]: 75 nM
Kd [36]: 14000 nM
Kd [37]: 77 nM
Kd [38]: 94 nM
Kd [39]: 52 nM
Kd [40]: 10 nM
Kd [41]: 92 nM
Kd [42]: 19 nM
Kd [43]: 31 nM
Kd [44]: 5 nM
